Source: PubChem (several laboratories)
In the library only some 0.74% were active in any assay of this set; here they are far more common.
RGS16-Gao HTS – modulates binding between human RGS16 and Galphao; O15492+P09471; bead-based flow cytometry RGS16-Galphao binding, fluorescence; actives lie on both sides; 0.38% of 220,000 active; AID 1441; binding response (% of control), % at 10 µM;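 note: Galphao activated by GDP with aluminum fluoride before binding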
RGS4-Gao reg – human RGS4-Galphao interaction regulation | 0.33% of 220,000 active | binding response (% of control), % at 10 µM | P09471 | Multiplexed bead flow cytometry, RGS4-Galphao binding; actives lie on both sides; in the data active = binding response below about 49% or above about 150%; inactive = in between;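 note: fluorescent Galphao activated with aluminum fluoride binding bead-coupled RGS4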
Target sequence (P09471 whole entry, looked up): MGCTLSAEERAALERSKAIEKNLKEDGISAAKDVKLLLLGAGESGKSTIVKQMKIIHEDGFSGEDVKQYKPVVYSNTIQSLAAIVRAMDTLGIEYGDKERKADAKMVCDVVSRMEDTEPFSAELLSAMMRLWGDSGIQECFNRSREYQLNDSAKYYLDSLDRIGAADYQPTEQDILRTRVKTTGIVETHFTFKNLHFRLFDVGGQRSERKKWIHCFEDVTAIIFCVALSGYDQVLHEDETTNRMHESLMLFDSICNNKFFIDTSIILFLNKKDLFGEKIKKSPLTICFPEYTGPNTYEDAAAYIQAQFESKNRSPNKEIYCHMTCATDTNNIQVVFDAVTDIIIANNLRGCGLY
RGS8-Gao – regulators of human RGS8-Galphao interaction | multiplexed bead flow cytometry, RGS8-Galphao binding; actives lie on both sides | P09471 | AID 1423 | response (percent of control binding), % at 10 µM | 0.34% of 220,000 active; in the data active = response below about 60% or above about 140%; inactive = in between;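 note: Galphao activated as the GDP aluminium fluoride complex binding bead-coupled RGS8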
RGS7-Gao – human RGS7-Galphao interaction regulation | P09471 | Multiplexed bead flow cytometry, RGS7-Galphao binding; actives lie on both sides | 0.35% of 220,000 active | binding response (% of control), % at 10 µM; in the data active = binding response below about 49% or above about 150%; inconclusive = no clear call, values can overlap the other calls; inactive = in between;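 note: fluorescent Galphao held in activated GDP-AlF4 state binding bead-coupled RGS7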
Calb biofilm kill – mixture kills Candida albicans biofilm cells. inhibition, % at 7.6 µM. 0.02% of 120,000 active. C. albicans biofilm persisters + clotrimazole, fluorescence viability; primary screen in compound mixtures of four per well;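 note: compounds exposed to preformed 24 h biofilms for 48 h; 0% = untreated biofilm control and 100% = clotrimazole plus chlorhexidine kill blank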
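System: C. albicans CAF4-2 wild-type biofilms; Medium: RPMI/MOPS medium, pH 7.0; Reagent: Clotrimazole, 50 µg/mL; Times: biofilm formation 24 h, compound exposure 48 h, 37 °C; Detection: 2-h Alamar Blue fluorescence, 535/590 nm excitation/emission; Evaluation: percent inhibition of biofilm viability.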
RGS4-Gao HTS – regulators of human RGS4-Galphao interaction; shares compounds with RGS16-Gao HTS; 99% of 1,600 active; RGS4–Galpha-o binding response, % at 10 µM; AID 1504; multiplexed bead flow cytometry, RGS–Galpha-o binding;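 note: fluorescently labeled Galpha-o bound to GDP with aluminium fluoride binding biotinylated RGS beads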
Biotin-avidin – interferes with biotinylated probe binding to avidin beads; shares compounds with RGS16-Gao HTS; streptavidin beads, fluorescein-biotin binding, flow cytometry; inhibition, % at 10 µM; 1,700 tested, under 10 active; AID 1783;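 active = inhibition above 50%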;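 note: median green fluorescence of gated singlet beads compared with DMSO control wells; 0% = DMSO wells and 100% = complete loss of bead fluorescence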
RGS8-Gao confirm – confirmation of regulators of human RGS8-Galphao interaction | shares compounds with RGS16-Gao HTS | 3% of 1,700 active | AID 1836 | bead-based flow cytometry RGS8-Galphao binding, fluorescence; actives lie on both sides | binding response (% of control), % at 10 µM; in the data active = binding response below about 72% or above about 130%; inactive = in between;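 note: Galphao activated as GDP AlF4 complex before binding bead RGS8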
RGS7-Gao single – RGS7-Galphao interaction regulation, single point confirmation. 7.8% of 1,700 active. bead-based flow cytometry RGS7-Galphao binding; actives lie on both sides. shares compounds with RGS16-Gao HTS. response (percent of control binding), % at 10 µM; in the data active = response below about 75% or above about 130%; inactive = in between;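 note: fluorescent Galphao activated with GDP and aluminum fluoride binding bead-coupled RGS7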
RGS16-Gao conf – confirmation of regulators of human RGS16-Galphao interaction | shares compounds with RGS16-Gao HTS | bead-based flow cytometry, RGS16-Galphao binding; actives lie on both sides | response (% of control binding), % at 10 µM | 4% of 1,700 active | AID 1838; in the data active = response below about 74% or above about 130%; inactive = in between;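 note: Galphao activated as the GDP aluminium fluoride complex binding bead-coupled RGS16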
RGS4-Gao confirm – RGS4-Galphao interaction regulation, single point confirmation; shares compounds with RGS16-Gao HTS; RGS4-Galphao binding, multiplexed bead flow cytometry; actives lie on both sides; binding response (% of control), % at 10 µM; 4% of 1,700 active; in the data active = binding response below about 74% or above about 130%; inactive = in between
RGS19-Gao single – RGS19-Galphao interaction regulation, single point confirmation; shares compounds with RGS16-Gao HTS; bead-based flow cytometry RGS19-Galphao binding; actives lie on both sides; response (percent of control binding), % at 10 µM; 5% of 1,700 active; AID 1841; in the data active = response below about 50% or above about 160%; inactive = in between;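 note: 100% = no compound control and 0% = blank background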
Target sequence (P09471 whole entry, looked up): as above
Target sequence (P49795 whole entry, looked up): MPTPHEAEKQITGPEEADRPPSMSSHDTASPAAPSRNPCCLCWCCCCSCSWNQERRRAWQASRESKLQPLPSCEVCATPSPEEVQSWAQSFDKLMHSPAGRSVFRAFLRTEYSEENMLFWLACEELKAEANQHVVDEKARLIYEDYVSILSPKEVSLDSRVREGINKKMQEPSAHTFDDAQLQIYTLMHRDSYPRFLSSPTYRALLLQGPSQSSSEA
An asterisk follows results filed as active; ? = inconclusive; . = no result shown; [ ] = another dose, or the depositor's remark. Unless noted, the rule behind the calls is not given here.

SMILES	RGS16-Gao HTS	RGS4-Gao reg	RGS8-Gao	RGS7-Gao	Calb biofilm kill	RGS4-Gao HTS	Biotin-avidin	RGS8-Gao confirm	RGS7-Gao single	RGS16-Gao conf	RGS4-Gao confirm	RGS19-Gao single
Cn1nnnc1SCC(=O)Nc1ccc(S(=O)(=O)N2CCOCC2)cc1	96	102	101	?	14	.	.	.	.	.	.	.
CC(C)(C)c1nnc2sc(SC/C(O)=C(\C#N)c3nc4ccccc4[nH]3)nn2c1=O	178*[activator]	177*[activator]	148*[activator]	161*[activator]	.	.	0	101	95	97	96	87
Cc1ccc(C(=O)C2COC(=O)C2)cc1 (stereo unspecified)	98	103	103	101	.	.	.	.	.	.	.	.
CN(C)/C=C1\C=C2C(=O)c3ccccc3N2C1=O	224*[activator]	242*[activator]	137	?	28	.	1	143*[activator]	355*[activator]	268*[activator]	271*[activator]	374*[activator]
CCOc1ccc(C(=O)N[C@H](C(=O)Nc2cccc(S(=O)(=O)N3CCCCC3)c2)C(C)C)cc1	4.6*	90	80	88	14	90*	1	103	100	98	102	93
CC1CCC(NC(=O)CN(C)S(=O)(=O)c2cccc3cccnc23)CC1 (stereo unspecified)	19*	26*	33*	?	24	.	1	101	101	99	100	105
Nc1nc2c(Cl)ccc(Cl)c2s1	105	103	101	106	8	.	.	.	.	.	.	.
Fc1cccc(Cl)c1/C=N/n1c(-c2cccnc2)n[nH]c1=S	1	88	59*	88	19	88*	-3	93	113	87	95	87
COc1ccc2c(C)cc(SCc3c(C)noc3C)nc2c1	345	114	154*[activator]	117	.	114*	.	.	.	.	.	.
CCCn1c(NCc2c[nH]c3ccccc23)nc2ccccc21	316	104	143*[activator]	103	.	104*	0	95	86	92	93	73
CCC(Cc1ccccc1)NC(=O)C1=C(C)C(=O)OC12CCC(C)CC2 (stereo unspecified)	50	59	56*	32*	19	59*	-2	90	76	87	83	76
NC(=O)CSc1nnc(-c2ccc(S(=O)(=O)N3CCCCC3)cc2)n1-c1ccccc1	335*[activator]	125	114	111	.	125*	1	106	98	106	105	105
CCCCc1ccc(NC(=S)NCc2ccc(OC)cc2)cc1	95	96	98	96	10	.	.	.	.	.	.	.
Cc1[nH]n(-c2ccccc2)c(=O)c1/C=N/Nc1nncc(-c2ccccc2)n1	.	.	.	.	.	.	1	95	89	91	93	59
CC1CCCC(C)N1C(=O)CN1C(=O)C(C)(C)Oc2ccc(C(=O)NC3CCCCC3)cc21 (stereo unspecified)	3	108	.	91	.	.	-1	100	101	101	98	92
C1=C(c2ccccc2)Nc2ccccc2N=C1c1ccccc1	88	96	98	92	5	.	.	.	.	.	.	.
O=S1(=O)[C@H]2C[C@@H]3C=C[C@]2(CN1Cc1ccc(C(F)(F)F)cc1)O3	100	99	83	?	12	.	0	101	88	97	95	80
CC(C)CN1CCC(CNC(=O)CCc2nnc(Cc3c[nH]c4ccccc34)o2)CC1	100	100	101	99	7	.	.	.	.	.	.	.
O=C(Nc1ccccc1[N+](=O)[O-])C1(c2ccccc2)CCOCC1	110	141	97	334*[activator]	16	141*	2	98	91	95	96	89
COc1cc(CCC(=O)O)on1	-8.1*	-10*	20*	?	7	.	-1	98	81	94	90	80
Cc1cccc(C(=O)N[C@H](C(=O)Nc2cccc(S(=O)(=O)N3CCCC3)c2)C(C)C)c1	110	109	103	?	15	.	.	.	.	.	.	.
CC(C)N1CCC(=NNC(=O)c2ccc(Br)o2)CC1	92	97	98	97	.	.	.	.	.	.	.	.
COc1ccc(-n2c(C)cc(-c3csc(N)n3)c2C)cc1	0.5*	13*	13*	-0.7*	20	.	-2	98	100	99	100	107
O=C(CCCCCN1C(=O)c2ccccc2C1=O)Oc1ccc2c3c(c(=O)oc2c1)CCC3	97	95	101	94	6	.	.	.	.	.	.	.
COc1cccc(/C=N\NC(=O)Cn2nnc3ccccc32)c1O	91	91	94	88	16	.	.	.	.	.	.	.
SMILES	RGS16-Gao HTS	RGS4-Gao reg	RGS8-Gao	RGS7-Gao	Calb biofilm kill	RGS4-Gao HTS	Biotin-avidin	RGS8-Gao confirm	RGS7-Gao single	RGS16-Gao conf	RGS4-Gao confirm	RGS19-Gao single
CCN(CC)c1ccc(/C=N\N2CCN(Cc3ccc(C)cc3)CC2)cc1	109	105	103	106	22	.	.	.	.	.	.	.
CCN(CC)CCN(C(=O)Cn1nnc(-c2ccc(C)o2)n1)C(C(=O)NC(C)(C)C)c1cccs1 (stereo unspecified)	104	103	101	106	15	.	.	.	.	.	.	.
Nc1ccccc1N1CCOCC1	91	98	96	99	.	.	.	.	.	.	.	.
Cc1csc(NC(=O)CSc2nnc(CCNC(=O)c3ccc(Cl)c(Cl)c3)n2C)n1	.	.	.	.	.	.	-1	100	100	100	102	95
Cc1ccc(CN2CCN(/N=C/c3cccnc3)CC2)cc1	260*[activator]	110	125	110	25	110*	3	99	100	99	98	85
O=C(Nc1ccc2c(c1)OCO2)C1CCN(Cc2cnn(-c3ccccc3)c2-n2cccc2)CC1	134	79	56*	37*	.	79*	0	98	97	98	97	96
CCCc1cc(-c2nc(-c3ccc(Cl)cc3)cs2)ccn1	87	100	100	101	.	.	.	.	.	.	.	.
O=C(c1cnsn1)N1CCN(c2ccccc2)CC1	102	118	81	248*[activator]	.	118*	0	102	100	99	99	94
